From PubChem
Hits are enriched below; roughly 3.8% of the tested compounds scored in any of these assays.
TMEM16A inh: blocks the mouse calcium-activated chloride channel TMEM16A; 1.2% of 310,000 active; normalized B-score (activity score, 25-100; higher = stronger inhibition) at 10 µM; HEK293 TMEM16A/YFP iodide influx fluorescence, ionomycin; Q8BHY3;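 active = ratio plate-corrected score three or more library SD toward inhibition, starting fluorescence score within five deviations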;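 note: score derived from kinetic fluorescence span divided by baseline fluorescence per well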
MC4R antagonist: antagonists of human melanocortin 4 receptor (MC4R); P32245; MC4R-expressing cells, MTII-stimulated cAMP, LANCE TR-FRET; inhibition, % at 6.5 µM; 0.48% of 360,000 active; AID 540295;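 active = inhibition above its plate's cutoff, the mean of tested wells on that plate plus 3 SD, cut at about 29% in these data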
Target sequence (P32245 whole entry, looked up): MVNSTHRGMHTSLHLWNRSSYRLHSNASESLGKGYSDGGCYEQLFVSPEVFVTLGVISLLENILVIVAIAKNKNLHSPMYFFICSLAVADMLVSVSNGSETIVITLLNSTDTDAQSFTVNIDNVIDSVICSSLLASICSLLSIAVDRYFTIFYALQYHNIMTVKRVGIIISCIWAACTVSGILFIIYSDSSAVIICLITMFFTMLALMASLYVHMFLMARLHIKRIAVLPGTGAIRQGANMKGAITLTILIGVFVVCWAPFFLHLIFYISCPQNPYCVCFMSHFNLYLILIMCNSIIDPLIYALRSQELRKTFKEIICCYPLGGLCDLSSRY
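Assay system: U2OS-MC4R stable cell line; Also added: Melanotan II; Technique: Eu-cAMP/anti-cAMP TR-FRET, emission 671 nm; Times: 30-min compound, 1-h challenge, 1-h detection, room temperature.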
MC4R barr agon: human MC4R agonism via beta-arrestin. P32245. U2OS MC4R beta-arrestin complementation, luminescence; percent of melanotan II response, DMSO zero. activation, % at 8.9 µM. 0.98% of 360,000 active;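 active = activation above a per-plate cutoff, the mean activation of sample wells on that plate plus 3 SD, cut at about 8% in these data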
Beta cell apopt: beta cell apoptosis inhibition | 0.8% of 300,000 active | INS-1E cytokine-induced death, ATP luminescence, 48 h; percent of positive-control rescue, neutral wells zero | AID 435005 | protection from apoptosis, % (concentration not given with the values);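 active = Every replicate reaches about 75%, or at least half do and their mean reaches it too, limit read from the data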;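 note: higher means more ATP so stronger rescue from cytokine killing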
CSC inhib: cancer stem cell inhibition. cancer stem cell-like cells viability, luminescence. AID 2717. 1.1% of 300,000 active. inhibition, % at 7.5 µM; in the data active = inhibition above about 75%; tested in HMLE shEcad cells
TMEM16A act: activators or potentiators of mouse TMEM16A chloride channel. 0.3% of 340,000 active. B-score at 10 µM. Q8BHY3. HEK293 TMEM16A/YFP-H148Q/I152L, iodide quench fluorescence; hits give low values;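 active = fluorescence-ratio B-score plate-corrected deviation score at least 3 library SD below zero, with starting fluorescence score within 5 deviations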;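 note: channel opened by trigger with iodide after compound preincubation; score built on the fluorescence ratio of max minus min over baseline; more negative score means more quench and so TMEM16A activation or potentiation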
Numbers stand for hits.

For CC(C(=O)N1CCN(C(=O)c2ccco2)CC1)n1sc2ccccc2c1=O (stereo unspecified) the results were TMEM16A inh inactive, MC4R antagonist inactive, MC4R barr agon inactive, Beta cell apopt inactive, CSC inhib inactive and TMEM16A act -45.
Screening Cn1cc(-c2csc(C(O)c3ccc(F)c(F)c3)n2)cn1 (stereo unspecified) returned MC4R antagonist inactive and MC4R barr agon inactive.
`Cc1ccc(-n2c(O)c(/C=N/Nc3ccc(S(=O)(=O)N4CCOCC4)cc3[N+](=O)[O-])c3ccccc3c2=O)c(C)c1` gave TMEM16A inh 100, MC4R antagonist inactive, MC4R barr agon inactive, Beta cell apopt inactive, CSC inhib inactive and TMEM16A act inactive.
Screening COc1cc(C(=O)Oc2c(CN3CCOCC3)cc(Cl)c3cccnc23)cc(OC)c1OC returned TMEM16A inh inactive, MC4R antagonist inactive, MC4R barr agon inactive, Beta cell apopt 93, CSC inhib inactive and TMEM16A act inactive.
Screening Oc1c(Cl)cc(Cl)c2cccnc12 returned MC4R antagonist inactive, MC4R barr agon inactive and TMEM16A act inactive.
Cc1ccc(Nc2c(F)c(F)c(F)c(F)c2C(=O)O)cc1 was read as TMEM16A inh 25, MC4R antagonist inactive, MC4R barr agon inactive, Beta cell apopt inactive, CSC inhib inactive and TMEM16A act inactive.
Screening N#CC1(NC(=O)COC(=O)Cn2[nH]c(=O)c3ccccc3c2=O)CCCCC1 returned TMEM16A inh inactive, MC4R antagonist inactive, MC4R barr agon inactive, Beta cell apopt inactive and TMEM16A act inactive.
For O=C(Nc1ccnn1C1CCN(C/C=C/c2ccccc2)CC1)c1cccc(F)c1 the results were TMEM16A inh inactive, MC4R antagonist inactive, MC4R barr agon inactive, Beta cell apopt inactive, CSC inhib inactive and TMEM16A act inactive.
For CCOC(=O)c1cccc(C2=CC(=O)C[C@H](c3ccc(OC)c(OC)c3)C2)c1 the results were MC4R antagonist inactive, MC4R barr agon inactive, Beta cell apopt inactive, CSC inhib inactive and TMEM16A act inactive.
Screening CC(C)(C)C(=O)N1CCC2CC1c1cc(Cl)ccc12 (stereo unspecified) returned MC4R antagonist inactive and MC4R barr agon inactive.
`Cc1cc[n+](CC(=O)c2ccccc2)c2ccccc12` gave TMEM16A inh inactive, MC4R antagonist inactive, MC4R barr agon inactive, Beta cell apopt 117, CSC inhib inactive and TMEM16A act inactive.
O=C(Cc1cccs1)N1CCN(C(=O)C2CCCO2)CC1 (stereo unspecified) was read as TMEM16A inh inactive, MC4R antagonist inactive, MC4R barr agon inactive, Beta cell apopt inactive, CSC inhib inactive and TMEM16A act inactive.
COc1ccccc1CNC(=O)CN1C(=O)NC2(CCCC2)C1=O was read as MC4R antagonist inactive, MC4R barr agon inactive, Beta cell apopt inactive, CSC inhib inactive and TMEM16A act inactive.
For O=C(CN1CCN(c2ccccc2)CC1)Nc1scc2c1c(=O)oc1ccccc12 the results were TMEM16A inh inactive, MC4R antagonist inactive, MC4R barr agon inactive, Beta cell apopt inactive, CSC inhib inactive and TMEM16A act inactive.
`O=C(NCc1nc2ccccc2[nH]1)C1=C[C@@H](C2CCCCC2)C[C@@H](OCc2ccc(CO)cc2)O1` gave TMEM16A inh inactive, MC4R antagonist inactive, MC4R barr agon inactive, Beta cell apopt 106, CSC inhib inactive and TMEM16A act inactive.
Screening Cc1ccc(C2C(C=Nc3c(C)n(C)n(-c4ccccc4)c3=O)=C(c3ccccc3)Oc3ccccc32)cc1 (stereo unspecified) returned TMEM16A inh inactive, MC4R antagonist inactive, MC4R barr agon inactive, Beta cell apopt 80 and TMEM16A act inactive.
For COc1cc(NC(=O)c2ccc(-c3cn[nH]c3)c3ccoc23)cc(OC)c1OC the results were MC4R antagonist inactive and MC4R barr agon inactive.
Screening N#Cc1c(NC(=O)CN2CCCCC2)sc2c1CCC2 returned TMEM16A inh inactive, MC4R antagonist inactive, MC4R barr agon inactive, CSC inhib inactive and TMEM16A act inactive.
O=C1c2cccc3cccc(c23)C(=O)N1CCN1CCN(CC(O)COCc2ccc(Cl)cc2)CC1 (stereo unspecified) was read as TMEM16A inh inactive, MC4R antagonist inactive, MC4R barr agon inactive, Beta cell apopt inactive, CSC inhib 82.1 and TMEM16A act inactive.
For CCOC(=O)C1=Nc2ccccc2C1=[N+]=[N-] the results were TMEM16A inh inactive, MC4R antagonist inactive, MC4R barr agon inactive, Beta cell apopt 107.0, CSC inhib inactive and TMEM16A act inactive.
Cn1ncc2c(Nc3ccc(Br)cc3)nc(Nc3ccc(Br)cc3)nc21 was read as TMEM16A inh inactive, MC4R antagonist inactive, MC4R barr agon inactive, Beta cell apopt inactive, CSC inhib 103 and TMEM16A act inactive.
Screening COc1ccc(C2(c3ccc(OC)cc3)NC(=O)N(CC(=O)N3CCOCC3)C2=O)cc1 returned MC4R antagonist inactive, MC4R barr agon inactive, Beta cell apopt inactive and TMEM16A act inactive.
O=[N+]([O-])c1cccnc1N1CCC(c2cc(-c3ccc(Cl)cc3)n[nH]2)CC1 was read as TMEM16A inh inactive, MC4R antagonist inactive, MC4R barr agon inactive, Beta cell apopt inactive, CSC inhib 101.3 and TMEM16A act inactive.
Screening Cc1nn(C(C)C(=O)Nc2sc3c(c2C#N)CCCC3)c(C)c1[N+](=O)[O-] (stereo unspecified) returned TMEM16A inh 100, MC4R antagonist inactive, MC4R barr agon inactive and TMEM16A act inactive.
Screening Cc1ccc2c(c1)c(N=O)c(O)n2Cc1ccc(Cl)cc1 returned TMEM16A inh inactive, MC4R antagonist inactive, MC4R barr agon inactive, Beta cell apopt inactive, CSC inhib 104 and TMEM16A act inactive.
For O=C(N/N=C/c1cc2ccccc2nc1Cl)[C@H]1C[C@@H]1c1ccccc1 the results were TMEM16A inh inactive, MC4R antagonist inactive, MC4R barr agon inactive, Beta cell apopt inactive, CSC inhib inactive and TMEM16A act inactive.
`CCCCCCCCCCn1ccc(=N)cc1` gave TMEM16A inh inactive, MC4R antagonist inactive, MC4R barr agon inactive, Beta cell apopt 116, CSC inhib inactive and TMEM16A act inactive.
For C#CC[N+]1(CC#Cc2ccccc2)CCCC1 the results were TMEM16A inh inactive, MC4R antagonist inactive, MC4R barr agon inactive, Beta cell apopt inactive, CSC inhib inactive and TMEM16A act inactive.
Screening Cc1ccccc1NC(=O)c1ccccc1O returned TMEM16A inh 25, MC4R antagonist inactive, MC4R barr agon inactive, Beta cell apopt inactive, CSC inhib inactive and TMEM16A act inactive.
`Cc1nn(-c2ccccc2)c(Cl)c1/C=C1\SC(=S)NC1=O` gave TMEM16A inh 100, MC4R antagonist inactive, MC4R barr agon inactive and TMEM16A act inactive.
